# Active and inactive are the calls of the source. The calls are words filed in the database; no cut-off is given here.
# Assays:
# HL-60(TB) = test: Cytotoxicity against human HL-60(TB) cells assessed as growth inhibition at 10 uM after 48 hrs by sulphorhodamine B assay; type: functional; details: HL-60, 48 h, read-out: GI
# Method in brief: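 NCI-60 one-dose primary screen run to the Drug Evaluation Branch protocol. Cells are exposed to a single 10 µM concentration for 48 h continuously, and growth is read by SRB protein assay. Data are reported as percent growth of treated cells, expressed as % growth inhibition.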
# A498 = test: Cytotoxicity against human A498 cells assessed as growth inhibition at 10 uM after 48 hrs by sulphorhodamine B assay; type: functional; details: A498, 48 h, read-out: GI
# Method in brief: (§1)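 NCI-60 one-dose screen per the NCI Drug Evaluation Branch protocol. Cells given a single 10 µM concentration with 48 h continuous exposure. Growth estimated by sulphorhodamine B protein assay. Result expressed as percentage growth inhibition relative to untreated growth.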
# UACC-62 = test: Cytotoxicity against human UACC62 cells assessed as growth inhibition at 10 uM after 48 hrs by sulphorhodamine B assay; type: functional; details: UACC-62, 48 h, read-out: GI; method in brief: as §1
# RPMI-8226 = test: Cytotoxicity against human RPMI8226 cells assessed as growth inhibition at 10 uM after 48 hrs by sulphorhodamine B assay; type: functional; details: RPMI-8226, 48 h, read-out: GI; method in brief: as §1
# M14 = test: Cytotoxicity against human M14 cells assessed as growth inhibition at 10 uM after 48 hrs by sulphorhodamine B assay; type: functional; details: M14, 48 h, read-out: GI; method in brief: as §1
# [1] = Displacement of methyl green from DNA (unknown origin) after 24 hrs
# Method in brief: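 DNA-methyl green complex was stirred in 0.05 M Tris-HCl pH 7.5 with 7.5 mmol MgSO4 at 37 °C for 24 h. Compound was dried down from EtOH in tubes and the DNA-methyl green solution added. A630 was read initially and after 24 h dark incubation at room temperature, corrected and normalized to untreated complex. IC50 is the concentration giving a 50% absorbance decrease; mean ± SD, n = 6.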
# SNB-75 = test: Cytotoxicity against human SNB75 cells assessed as growth inhibition at 10 uM after 48 hrs by sulphorhodamine B assay; type: functional; details: SNB-75, 48 h, read-out: GI; method in brief: as §1
# SK-MEL-5 = test: Cytotoxicity against human SK-MEL-5 cells assessed as growth inhibition at 10 uM after 48 hrs by sulphorhodamine B assay; type: functional; details: SK-MEL-5, 48 h, read-out: GI; method in brief: as §1
# CAKI-1 = test: Cytotoxicity against human Caki1 cells assessed as growth inhibition at 10 uM after 48 hrs by sulphorhodamine B assay; type: functional; details: CAKI-1, 48 h, read-out: GI; method in brief: as §1
# SK-MEL-2 = test: Cytotoxicity against human SK-MEL-2 cells assessed as growth inhibition at 10 uM after 48 hrs by sulphorhodamine B assay; type: functional; details: SK-MEL-2, 48 h, read-out: GI; method in brief: as §1
# CCRF-CEM = test: Cytotoxicity against human CCRF-CEM cells assessed as growth inhibition at 10 uM after 48 hrs by sulphorhodamine B assay; type: functional; details: read-out: GI; method in brief: as §1
# SNB-19 = test: Cytotoxicity against human SNB19 cells assessed as growth inhibition at 10 uM after 48 hrs by sulphorhodamine B assay; type: functional; details: SNB-19, 48 h, read-out: GI; method in brief: as §1
# IGROV-1 = test: Cytotoxicity against human IGROV1 cells assessed as growth inhibition at 10 uM after 48 hrs by sulphorhodamine B assay; type: functional; details: IGROV-1, 48 h, read-out: GI; method in brief: as §1
# U-251 = test: Cytotoxicity against human U251 cells assessed as growth inhibition at 10 uM after 48 hrs by sulphorhodamine B assay; type: functional; details: U-251, 48 h, read-out: GI; method in brief: as §1
# OVCAR-5 = test: Cytotoxicity against human OVCAR5 cells assessed as growth inhibition at 10 uM after 48 hrs by sulphorhodamine B assay; type: functional; details: OVCAR-5, 48 h, read-out: GI; method in brief: as §1
# DU-145 = test: Cytotoxicity against human DU145 cells assessed as growth inhibition at 10 uM after 48 hrs by sulphorhodamine B assay; type: functional; details: DU-145, 48 h, read-out: GI; method in brief: as §1
# HOP-92 = test: Cytotoxicity against human HOP92 cells assessed as growth inhibition at 10 uM after 48 hrs by sulphorhodamine B assay; type: functional; details: HOP-92, 48 h, read-out: GI; method in brief: as §1
# MDA-MB-435 = test: Cytotoxicity against human MDA-MB-435 cells assessed as growth inhibition at 10 uM after 48 hrs by sulphorhodamine B assay; type: functional; details: MDA-MB-435, 48 h, read-out: GI; method in brief: as §1
# MOLT-4 = test: Cytotoxicity against human MOLT4 cells assessed as growth inhibition at 10 uM after 48 hrs by sulphorhodamine B assay; type: functional; details: MOLT-4, 48 h, read-out: GI; method in brief: as §1
# OVCAR-4 = test: Cytotoxicity against human OVCAR4 cells assessed as growth inhibition at 10 uM after 48 hrs by sulphorhodamine B assay; type: functional; details: OVCAR-4, 48 h, read-out: GI; method in brief: as §1
# SF-295 = test: Cytotoxicity against human SF295 cells assessed as growth inhibition at 10 uM after 48 hrs by sulphorhodamine B assay; type: functional; details: SF-295, 48 h, read-out: GI; method in brief: as §1
# PC-3 = test: Cytotoxicity against human PC3 cells assessed as growth inhibition at 10 uM after 48 hrs by sulphorhodamine B assay; type: functional; details: PC-3, 48 h, read-out: GI; method in brief: as §1
# SF-268 = test: Cytotoxicity against human SF268 cells assessed as growth inhibition at 10 uM after 48 hrs by sulphorhodamine B assay; type: functional; details: SF-268, 48 h, read-out: GI; method in brief: as §1
# ACHN = test: Cytotoxicity against human ACHN cells assessed as growth inhibition at 10 uM after 48 hrs by sulphorhodamine B assay; type: functional; details: read-out: GI; method in brief: as §1
# T47D = test: Cytotoxicity against human T47D cells assessed as growth inhibition at 10 uM after 48 hrs by sulphorhodamine B assay; type: functional; details: read-out: GI; method in brief: as §1
# [2] = Cytotoxicity against human EKVX cells assessed as growth inhibition at 10 uM after 48 hrs by sulphorhodamine B assay; type: functional; details: read-out: GI; method in brief: as §1
# A549 = test: Cytotoxicity against human A549 cells assessed as growth inhibition at 10 uM after 48 hrs by sulphorhodamine B assay; type: functional; details: A549, 48 h, read-out: GI; method in brief: as §1
# Hs-578T = test: Cytotoxicity against human Hs578T cells assessed as growth inhibition at 10 uM after 48 hrs by sulphorhodamine B assay; type: functional; details: read-out: GI; method in brief: as §1
# LOX IMVI = test: Cytotoxicity against human LOXIMVI cells assessed as growth inhibition at 10 uM after 48 hrs by sulphorhodamine B assay; type: functional; details: read-out: GI; method in brief: as §1
# UO-31 = test: Cytotoxicity against human UO31 cells assessed as growth inhibition at 10 uM after 48 hrs by sulphorhodamine B assay; type: functional; details: UO-31, 48 h, read-out: GI; method in brief: as §1
# SR = test: Cytotoxicity against human SR cells assessed as growth inhibition at 10 uM after 48 hrs by sulphorhodamine B assay; type: functional; details: read-out: GI; method in brief: as §1
# SK-OV-3 = test: Cytotoxicity against human SKOV3 cells assessed as growth inhibition at 10 uM after 48 hrs by sulphorhodamine B assay; type: functional; details: SK-OV-3, 48 h, read-out: GI; method in brief: as §1
# NCI-H522 = test: Cytotoxicity against human NCI-H522 cells assessed as growth inhibition at 10 uM after 48 hrs by sulphorhodamine B assay; type: functional; details: NCI-H522, 48 h, read-out: GI; method in brief: as §1
# HCT-116 = test: Cytotoxicity against human HCT116 cells assessed as growth inhibition at 10 uM after 48 hrs by sulphorhodamine B assay; type: functional; details: HCT-116, 48 h, read-out: GI; method in brief: as §1
# HCT-15 = test: Cytotoxicity against human HCT15 cells assessed as growth inhibition at 10 uM after 48 hrs by sulphorhodamine B assay; type: functional; details: HCT-15, 48 h, read-out: GI; method in brief: as §1
# K562 = test: Cytotoxicity against human K562 cells assessed as growth inhibition at 10 uM after 48 hrs by sulphorhodamine B assay; type: functional; details: K562, 48 h, read-out: GI; method in brief: as §1
# MCF7 = test: Cytotoxicity against human MCF7 cells assessed as growth inhibition at 10 uM after 48 hrs by sulphorhodamine B assay; type: functional; details: MCF7, 48 h, read-out: GI; method in brief: as §1
# NCI-H23 = test: Cytotoxicity against human NCI-H23 cells assessed as growth inhibition at 10 uM after 48 hrs by sulphorhodamine B assay; type: functional; details: NCI-H23, 48 h, read-out: GI; method in brief: as §1
# HT-29 = test: Cytotoxicity against human HT-29 cells assessed as growth inhibition at 10 uM after 48 hrs by sulphorhodamine B assay; type: functional; details: HT-29, 48 h, read-out: GI; method in brief: as §1
# [3] = Binding affinity to DNA (unknown origin) at 5 mg/mL by RP-TLC plate analysis
# Method in brief: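 Reversed-phase C18 TLC plates pre-developed in methanol/water 8:2. Compound spotted at origin (5 mg/mL in methanol), then DNA (1 mg/mL in water/methanol 8:2) applied at the same spot. Plates developed in the same eluent; DNA located by anisaldehyde spray (blue). Ethidium bromide as positive control.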
# NCI/ADR-RES = test: Cytotoxicity against human NCI/ADR-RES cells assessed as growth inhibition at 10 uM after 48 hrs by sulphorhodamine B assay; type: functional; details: read-out: GI; method in brief: as §1
# RXF 393 = test: Cytotoxicity against human RXF393 cells assessed as growth inhibition at 10 uM after 48 hrs by sulphorhodamine B assay; type: functional; details: RXF 393, 48 h, read-out: GI; method in brief: as §1
smiles,measurement,setting,value
CC1CCCc2c1nc1[nH]c(=S)n(-c3ccccc3)c(=N)c1c2-c1ccc(Cl)cc1 (centres undefined),inhibition of growth at 10 µM,HL-60(TB),24.2%
same,inhibition of growth at 10 µM,A498,25.2%
same,inhibition of growth at 10 µM,UACC-62,25.3%
same,inhibition of growth at 10 µM,RPMI-8226,66%
same,inhibition of growth at 10 µM,M14,17.3%
same,IC50,[1],0.097 µg/mL
same,inhibition of growth at 10 µM,SNB-75,13.9%
same,inhibition of growth at 10 µM,SK-MEL-5,12%
same,inhibition of growth at 10 µM,CAKI-1,< 10%
same,inhibition of growth at 10 µM,SK-MEL-2,11.3%
same,inhibition of growth at 10 µM,CCRF-CEM,20.7%
same,inhibition of growth at 10 µM,SNB-19,< 10%
same,inhibition of growth at 10 µM,IGROV-1,33.3%
same,inhibition of growth at 10 µM,U-251,15.2%
same,inhibition of growth at 10 µM,OVCAR-5,14.3%
same,inhibition of growth at 10 µM,DU-145,13%
same,inhibition of growth at 10 µM,HOP-92,26.2%
same,inhibition of growth at 10 µM,MDA-MB-435,< 10%
same,inhibition of growth at 10 µM,MOLT-4,40%
same,inhibition of growth at 10 µM,OVCAR-4,14.5%
same,inhibition of growth at 10 µM,SF-295,12.8%
same,inhibition of growth at 10 µM,PC-3,21%
same,inhibition of growth at 10 µM,SF-268,< 10%
same,inhibition of growth at 10 µM,ACHN,11.3%
same,inhibition of growth at 10 µM,T47D,50%
same,inhibition of growth at 10 µM,[2],31%
same,inhibition of growth at 10 µM,A549,18.9%
same,inhibition of growth at 10 µM,Hs-578T,< 10%
same,inhibition of growth at 10 µM,LOX IMVI,13.1%
same,inhibition of growth at 10 µM,UO-31,44.4%
same,inhibition of growth at 10 µM,SR,< 10%
same,inhibition of growth at 10 µM,SK-OV-3,10.4%
same,inhibition of growth at 10 µM,NCI-H522,31%
same,inhibition of growth at 10 µM,HCT-116,34%
same,inhibition of growth at 10 µM,HCT-15,10%
same,inhibition of growth at 10 µM,K562,28.5%
same,inhibition of growth at 10 µM,MCF7,< 10%
same,inhibition of growth at 10 µM,NCI-H23,11.5%
same,inhibition of growth at 10 µM,HT-29,< 10%
same,Activity,[3],Active
same,inhibition of growth at 10 µM,NCI/ADR-RES,11.4%
same,inhibition of growth at 10 µM,RXF 393,17.8%
CC[n+]1c(-c2ccccc2)c2cc(N)ccc2c2ccc(N)cc21.[Br-] [HOMIDIUM BROMIDE],IC50,[1],0.004 µg/mL
same,Activity,[3],Active

# Reference: ChEMBL document CHEMBL2375313, “Synthesis, in vitro antitumor evaluation and DNA-binding study of novel tetrahydroquinolines and some derived tricyclic and tetracyclic ring systems” (Eur J Med Chem, 2013)
